According to the RNAGym collection of RNA variant scans (doi:10.1126/science.aae0568):
Variants at the floor of the assay were thinned out.

B1: tRNA (parent)
chain: GUUCCGUUGGCGUAAUGGUAACGCGUCUCCCUCCUAAGGAGAAGACUGCGGGUUCGAGUCCCGUACGGAACG

Variants of: B1
Assay: yeast fitness relative to wild type (ratio to wild type); higher = fitter; tRNA-Arg(CCU), competitive growth, 37 C, YPD
In short: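 A pool of Saccharomyces cerevisiae strains, each with a tRNA-Arg(CCU) gene variant at the native genomic locus, was competed in YPD at 37°C for 24 hours across six parallel replicates. The variants had been chemically synthesised at a 3% per-site mutation rate over 69 sites, and gene amplicons before and after competition were read by 100-nucleotide paired-end sequencing. Darwinian fitness relative to wild type rested on changes in genotype frequencies. Genotypes required ≥ 100 starting reads, and estimates < 0.5 were set to 0.5.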
With GUUCCGUUGGCGUAAUGGUAACGCGUCUCCCUCCUAAGGACAAGACUGCGGGUUCGAGUCUCGUACAGAACG the yeast fitness was ≤ 0.5.
In the case of GUUCCGUUGGCGUAAUGGUAACGCGUCUCCCUCCUAAGGAGCAGCCUGCGGCUUCGAGUCCCGUACGGUACG, the yeast fitness is reported as ≤ 0.5.
Variant GUUCCGUUGGCGUAAUGGUAACGCGUCUCCCUCCUAAGGAGCCGACUGCGGGUUCGAGUCCCGUACGGUACG has a yeast fitness of 0.819.
In the case of GUUCCGUUGGCGUAAUGGUAACGCGUCUCCCUCCUAAGGACAAGACUGCCGGUUCGAGUUCCGUACGGAACG, the yeast fitness is reported as ≤ 0.5.
For GUUCCGUUGGCGUAAUGGUAACGCGUCUCCCUCCUAAGGAGCAGCCUGCGGGUUCGAGUCCCGUACGGAACG, the yeast fitness was 0.854.
With GUUCCGUUGGCGUAAUGGUAACGCGUCUCCCUCCUAAGGAGCCGACUGCGGGUUCGAGUGGUGUACGGAACG the yeast fitness was ≤ 0.5.
With GUUCCGUUGGCGUAAUGGUAACGCGUCUCCCUCCUAAGGACGAGACUGCGGGUUCGAGUCCCGUACGGAACG the yeast fitness was 0.804.
In the case of GUUCCGUUGGCGUAAUGGUAACGCGUCUCCCUCCUAAGGAGCCGACUGUGGGUUCGAGUCCCGUACGGACCG, the yeast fitness is reported as 0.585.
With GUUCCGUUGGCGUAAUGGUAACGCGUCUCCCUCCUAAGGACAAGACUACGGGUUCGAGUCCCGUAAGGAACG the yeast fitness was 0.583.
In the case of GUUCCGUUGGCGUAAUGGUAACGCGUCUCCCUCCUAAGGACAAGACUGCGGGUUCGAGUGCCGUACGAAACG, the yeast fitness is reported as ≤ 0.5.
In the case of GUUCCGUUGGCGUAAUGGUAACGCGUCUCCCUCCUAAGGAGCAGACUGCGGGUUCGGGUCCCGUACGGAACG, the yeast fitness is reported as 0.749.
Variant GUUCCGUUGGCGUAAUGGUAACGCGUCUCCCUCCUAAGGAUAAGACUGCGCGUUCGAGUCCCGUACGGAACG has a yeast fitness of 0.565.
In the case of GUUCCGUUGGCGUAAUGGUAACGCGUCUCCCUCCUAAGGACAAGACUGCGGGUUCGAGUUCCGUACAGAACG, the yeast fitness is reported as ≤ 0.5.
With GUUCCGUUGGCGUAAUGGUAACGCGUCUCCCUCCUAAGGACAAGACUGCGGGUUCGAGCCCCGUACGGAACG the yeast fitness was 0.933.
In the case of GUUCCGUUGGCGUAAUGGUAACGCGUCUCCCUCCUAAGGACAAGACUGCGGGUUCGAAUCCCGUACGGAACG, the yeast fitness is reported as 0.948.
In the case of GUUCCGUUGGCGUAAUGGUAACGCGUCUCCCUCCUAAGGACAAGACUGCGGGUUCGACUCCCGUACGGAACG, the yeast fitness is reported as 0.762.
For GUUCCGUUGGCGUAAUGGUAACGCGUCUCCCUCCUAAGGACAAGAAUGCGGGUUCGAGUCCGGUACGGAACG, the yeast fitness was 0.551.
With GUUCCGUUGGCGUAAUGGUAACGCGUCUCCCUCCUAAGGACAAGACUGCAGGUUCGAGUCCCGUACGGAACG the yeast fitness was 0.703.
In the case of GUUCCGUUGGCGUAAUGGUAACGCGUCUCCCUCCUAAGGACAAGACUGCCGGUUCGAGUCCCGUACGGAACG, the yeast fitness is reported as 0.695.
With GUUCCGUUGGCGUAAUGGUAACGCGUCUCCCUCCUAAGGACAAGACUGCGGGUUCGAGUCCCGAACGGAACG the yeast fitness was 0.67.
Work on GUUCCGUUGGCGUAAUGGUAACGCGUCUCCCUCCUAAGGACAAGACUGCGGGUUCGAGUCCCGCACGGAACG yielded a yeast fitness of 0.896.
In the case of GUUCCGUUGGCGUAAUGGUAACGCGUCUCCCUCCUAAGGACAAGACUGCGGGUUCGAGACACGUAUGCAACG, the yeast fitness is reported as ≤ 0.5.
GUUCCGUUGGCGUAAUGGUAACGCGUCUCCCUCCUAAGGACAAGACUGCGGGUUCGAGUCCCGUACGGCACG gave a yeast fitness of 0.858.
In the case of GUUCCGUUGGCGUAAUGGUAACGCGUCUCCCUCCUAAGGACAAGACUGCGGGUUCGAGUCCCGUACGGUACG, the yeast fitness is reported as 0.813.
For GUUCCGUUGGCGUAAUGGUAACGCGUCUCCCUCCUAAGGACAAGACUGCGGGUUUGAGUCCCGUACCGAACG, the yeast fitness was ≤ 0.5.
With GUUCCGUUGGCGUAAUGGUAACGCGUCUCCCUCCUAAGGAUAAGACUGCGGGUUCGAGUCCCGUACGGAACG the yeast fitness was 0.988.
Work on GUUCCGUUGGCGUAAUGGUAACGCGUCUCCCUCCUAAGGAGCAGACUGCGGGUUCGAGUCCCGUGCGGAACG yielded a yeast fitness of 0.922.
GUUCCGUUGGCGUAAUGGUAACGCGUCUCCCUCCUAAGGAGCAGACUGCGGGUUCGAGUCCCGUCCGGAACG showed a yeast fitness of 0.942.
Variant GUUCCGUUGGCGUAAUGGUAACGCGUCUCCCUCCUAAGGAGCAGACUGCGGGUUCGAGUCCCGUUCGGAACG has a yeast fitness of 0.784.
For GUUCCGUUGGCGUAAUGGUAACGCGUCUCCCUCCUAAGGACAAGACUGCGGGUGCGAGUCCCGUACGGAACG, the yeast fitness was ≤ 0.5.
With GUUCCGUUGGCGUAAUGGUAACGCGUCUCCCUCCUAAGGACAAGACUGCGGGUCCGAGUCCCGUACGGAACG the yeast fitness was 0.889.
GUUCCGUUGGCGUAAUGGUAACGCGUCUCCCUCCUAAGGACAAGACUGCGGGUUCGAGUCACGUACGGAACG gave a yeast fitness of 0.593.
Variant GUUCCGUUGGCGUAAUGGUAACGCGUCUCCCUCCUAAGGACAAGACUGCGGGUUCGAGUCUCGUACGGAACG has a yeast fitness of 0.857.
In the case of GUUCCGUUGGCGUAAUGGUAACGCGUCUCCCUCCUAAGGAUAAGACUGCGGGUUCGAGUCCCGUACGGUACG, the yeast fitness is reported as 0.845.
In the case of GUUCCGUUGGCGUAAUGGUAACGCGUCUCCCUCCUAAGGACAAGACUGCGGGUUCGAGUCCCGUGCGGAACG, the yeast fitness is reported as 0.905.
GUUCCGUUGGCGUAAUGGUAACGCGUCUCCCUCCUAAGGACAAGACUGCGGGUUCGAGUCCCGUUCGGAACG showed a yeast fitness of 0.858.
Work on GUUCCGUUGGCGUAAUGGUAACGCGUCUCCCUCCUAAGGACAAGACUGCGGGUUGGAGUCCCGUACGGAACG yielded a yeast fitness of 0.621.
Work on GUUCCGUUGGCGUAAUGGUAACGCGUCUCCCUCCUAAGGAGCCGACUGCGGGUUCGAGUCCCGUACGGAACG yielded a yeast fitness of 1.02.
With GUUCCGUUGGCGUAAUGGUAACGCGUCUCCCUCCUAAGGAGCGGACUGCGGGUUCGAGUCCCGUACGGAACG the yeast fitness was 0.885.
Work on GUUCCGUUGGCGUAAUGGUAACGCGUCUCCCUCCUAAGGAGCUGACUGCGGGUUCGAGUCCCGUACGGAACG yielded a yeast fitness of 0.779.
Work on GUUCCGUUGGCGUAAUGGUAACGCGUCUCCCUCCUAAGGAUAAGACUGCGGGUUCGAGUCCCGUAUGGAACG yielded a yeast fitness of 0.845.
For GUUCCGUUGGCGUAAUGGUAACGCGUCUCCCUCCUAAGGAGCAGCCUACGGGUUCGAAUCUCGUACGGAGCG, the yeast fitness was ≤ 0.5.
GUUCCGUUGGCGUAAUGGUAACGCGUCUCCCUCCUAAGGACUAGACUGCGGGUUCGAGUCCCGCACGGAACG gave a yeast fitness of 0.82.
With GUUCCGUUGGCGUAAUGGUAACGCGUCUCCCUCCUAAGGACGAGACUGCGAGUUCGAGUCCCGUACGCAACG the yeast fitness was ≤ 0.5.
Work on GUUCCGUUGGCGUAAUGGUAACGCGUCUCCCUCCUAAGGACAAGAAUGCGGGUUCGAGUCCCGUACGGAACG yielded a yeast fitness of 0.982.
With GUUCCGUUGGCGUAAUGGUAACGCGUCUCCCUCCUAAGGACAAGUCUGCGGGUUCGAGUCCCGUACCGAACG the yeast fitness was 0.607.
In the case of GUUCCGUUGGCGUAAUGGUAACGCGUCUCCCUCCUAAGGAGCCGACUGCGGGUUCGAGUCCCGUGCGGAACG, the yeast fitness is reported as 1.09.
For GUUCCGUUGGCGUAAUGGUAACGCGUCUCCCUCCUAAGGACAAGACUGCGGGUUAGAGUCCCGUAUGGCACG, the yeast fitness was ≤ 0.5.
In the case of GUUCCGUUGGCGUAAUGGUAACGCGUCUCCCUCCUAAGGACAAGACUGCGAGUUCGAGUCCCGUACGGAACG, the yeast fitness is reported as 0.844.
With GUUCCGUUGGCGUAAUGGUAACGCGUCUCCCUCCUAAGGACAAGACUGCGGGUUCGAGUCCCGUACGGAGCG the yeast fitness was 0.829.
GUUCCGUUGGCGUAAUGGUAACGCGUCUCCCUCCUAAGGACAAGACUGCGGGUUCGAGUCCCGUACGGAUCG showed a yeast fitness of 0.88.
GUUCCGUUGGCGUAAUGGUAACGCGUCUCCCUCCUAAGGACAAGACUGCGGGUUCGAGUCCCGUACGGACCG gave a yeast fitness of 0.858.
GUUCCGUUGGCGUAAUGGUAACGCGUCUCCCUCCUAAGGACAAGACCGCGGGUUCGAGUCCCGUACGGAACG gave a yeast fitness of 0.937.
GUUCCGUUGGCGUAAUGGUAACGCGUCUCCCUCCUAAGGACAAGACAGCGGGUUCGAGUCCCGUACGGAACG gave a yeast fitness of 0.654.
In the case of GUUCCGUUGGCGUAAUGGUAACGCGUCUCCCUCCUAAGGAGCAGACUGCGGGUUCGUGUCUCGUACGGAACG, the yeast fitness is reported as ≤ 0.5.
GUUCCGUUGGCGUAAUGGUAACGCGUCUCCCUCCUAAGGACAAGGCUGCGGGUUCGAGUCCCGUACGGAACG gave a yeast fitness of 0.778.
Work on GUUCCGUUGGCGUAAUGGUAACGCGUCUCCCUCCUAAGGACAAGUCUGCGGGUUCGAGUCCCGUACGGAACG yielded a yeast fitness of 0.778.
GUUCCGUUGGCGUAAUGGUAACGCGUCUCCCUCCUAAGGAGCGGACUGCGGGUUCGAGUCCCAUACGGAACG gave a yeast fitness of 0.599.
Work on GUUCCGUUGGCGUAAUGGUAACGCGUCUCCCUCCUAAGGACAGGACUGCGGGUACGAGUCCCGUACGGAACG yielded a yeast fitness of 0.564.
For GUUCCGUUGGCGUAAUGGUAACGCGUCUCCCUCCUAAGGACAAGUCUGCGGGUUUGAGUCCCGUACGGAACG, the yeast fitness was ≤ 0.5.
With GUUCCGUUGGCGUAAUGGUAACGCGUCUCCCUCCUAAGGAUAAGACUGCGGCUUCGAGUCCCGUACGGAACG the yeast fitness was 0.584.
Variant GUUCCGUUGGCGUAAUGGUAACGCGUCUCCCUCCUAAGGACAUGACUGCGGGUUCGAGUCCCGUACGGAACG has a yeast fitness of 0.957.
Work on GUUCCGUUGGCGUAAUGGUAACGCGUCUCCCUCCUAAGGACAGGACUGCGGGUUCGAGUCCCGUACGGAACG yielded a yeast fitness of 0.898.
GUUCCGUUGGCGUAAUGGUAACGCGUCUCCCUCCUAAGGACAAGACUGUGGGUUCGAGUCCCGUACGGAACG gave a yeast fitness of 0.894.
GUUCCGUUGGCGUAAUGGUAACGCGUCUCCCUCCUAAGGACAAGACUGGGGGUUCGAGUCCCGUACGGAACG showed a yeast fitness of 0.702.
For GUUCCGUUGGCGUAAUGGUAACGCGUCUCCCUCCUAAGGACAAGACUGCGGGUUCAAGUCCCGUGUGGAACG, the yeast fitness was ≤ 0.5.
GUUCCGUUGGCGUAAUGGUAACGCGUCUCCCUCCUAAGGACAAGACUGCGGGUUCGAGUCCCCUACGGAACG showed a yeast fitness of 0.727.
For GUUCCGUUGGCGUAAUGGUAACGCGUCUCCCUCCUAAGGACAAGACUGCGGGUUCGAGUCCCAUACGGAACG, the yeast fitness was 0.852.
Variant GUUCCGUUGGCGUAAUGGUAACGCGUCUCCCUCCUAAGGACAAGACUGCGGGUUAGAGUCCCGUACGGCACG has a yeast fitness of 0.529.
GUUCCGUUGGCGUAAUGGUAACGCGUCUCCCUCCUAAGGACAAGACUGCGGGUUCGAGUCCUGUACGGAACG showed a yeast fitness of 0.802.
Variant GUUCCGUUGGCGUAAUGGUAACGCGUCUCCCUCCUAAGGACAAGACUGCGGGUUCGAGUCCCGUAUGGAACG has a yeast fitness of 0.83.
With GUUCCGUUGGCGUAAUGGUAACGCGUCUCCCUCCUAAGGAGCAGACUGCGGGUUCGGGUCUCGUACGGAACG the yeast fitness was ≤ 0.5.
With GUUCCGUUGGCGUAAUGGUAACGCGUCUCCCUCCUAAGGAGCGGACUGCGGGUUGGAGUCCCGUACGCAACG the yeast fitness was ≤ 0.5.
With GUUCCGUUGGCGUAAUGGUAACGCGUCUCCCUCCUAAGGACAAGACUGCGGGUUGGAGUCCCGUAGGGAACG the yeast fitness was ≤ 0.5.
In the case of GUUCCGUUGGCGUAAUGGUAACGCGUCUCCCUCCUAAGGACAAGACUGCGGGUUCGAGUCCAGUACGCAACG, the yeast fitness is reported as ≤ 0.5.
